The text below walks through data of ChEMBL document CHEMBL1146882, “Hepatoprotective activity of Schouwia thebica webb” (2006).

Assay [1] deals with Rattus norvegicus. The experiment in a line: Alanine aminotransferase activity in Sprague-Dawley rat serum at 100 mg/kg, po. Type of assay: functional. The method in brief:
(§1)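 Male Sprague–Dawley rats (180-200 g), 5 per group, dosed orally once daily for 5 successive days. Twenty-four hours after the last dose, each rat received a single oral dose of 50% CCl4 in corn oil (2.5 ml/kg). Comparison groups were corn oil alone and CCl4 alone. Two days later, blood was taken from the orbital plexus, and serum was separated by centrifugation at 3000 rpm for 15 min for the assays.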

For assay [2], the system named is Rattus norvegicus. Briefly: Aspartate aminotransferase activity in Sprague-Dawley rat serum at 100 mg/kg, po. The assay is classed as functional. In short, it runs like this:
as §1

The test system of assay [3] is Rattus norvegicus. The experiment in a line: Triglyceride level in Sprague-Dawley rat serum at 100 mg/kg, po. The assay is classed as functional. The method in brief:
as §1

Assay [4] deals with Rattus norvegicus. Briefly: Gamma-glutamyl transferase activity in Sprague-Dawley rat serum at 100 mg/kg, po. Type of assay: functional. In short, it runs like this: as §1
The subject of assay [5] is Rattus norvegicus. Briefly: Total protein level in Sprague-Dawley rat serum at 100 mg/kg, po. The assay is classed as functional. The method in brief:
as §1

Assay [6] concerns Rattus norvegicus. Briefly: Cholesterol level in Sprague-Dawley rat serum at 100 mg/kg, po. The assay is classed as functional. In short, it runs like this:
as §1

For assay [7], the system named is Rattus norvegicus. Briefly: Total bilirubin level in Sprague-Dawley rat serum at 100 mg/kg, po. The assay is classed as functional. The method in brief:
as §1

The subject of assay [8] is Rattus norvegicus. Briefly: Glucose level in Sprague-Dawley rat serum at 100 mg/kg, po. Type of assay: functional. The method in brief:
as §1

For assay [9], the system named is Rattus norvegicus. The experiment in a line: Albumin level in Sprague-Dawley rat serum at 100 mg/kg, po. The assay is classed as functional. In short, it runs like this: as §1
In assay [10] the test system is Rattus norvegicus. The experiment in a line: Triglyceride level in Sprague-Dawley rat serum at 25 mg/kg, po. The assay is classed as functional, organism-based. Also on record: dose 25 mg/kg. In short, it runs like this: as §1
Assay [11] relates to Rattus norvegicus. The experiment in a line: Aspartate aminotransferase activity in Sprague-Dawley rat serum at 25 mg/kg, po. Type of assay: functional, organism-based. Also on record: dose 25 mg/kg. The method in brief:
as §1

Assay [12] deals with Rattus norvegicus. Briefly: Total bilirubin level in Sprague-Dawley rat serum at 25 mg/kg, po. The assay is classed as functional, organism-based. Also on record: dose 25 mg/kg. The method in brief:
as §1

The subject of assay [13] is Rattus norvegicus. Briefly: Gamma-glutamyl transferase activity in Sprague-Dawley rat serum at 25 mg/kg, po. Also on record: dose 25 mg/kg. Type of assay: functional, organism-based. The method in brief:
as §1

Assay [14] relates to Rattus norvegicus. Briefly: Cholesterol level in Sprague-Dawley rat serum at 25 mg/kg, po. Type of assay: functional, organism-based. Also on record: dose 25 mg/kg. In short, it runs like this:
as §1

Assay [15] has as its system Rattus norvegicus. The experiment in a line: Alanine aminotransferase activity in Sprague-Dawley rat serum at 25 mg/kg, po. Type of assay: functional, organism-based. Also on record: dose 25 mg/kg. The method in brief:
as §1

In assay [16] the test system is Rattus norvegicus. The experiment in a line: Total protein level in Sprague-Dawley rat serum at 25 mg/kg, po. Type of assay: functional, organism-based. Also on record: dose 25 mg/kg. The method in brief:
as §1

Assay [17] has as its system Rattus norvegicus. The experiment in a line: Glucose level in Sprague-Dawley rat serum at 25 mg/kg, po. Also on record: dose 25 mg/kg. Type of assay: functional, organism-based. The method in brief: as §1
Assay [18] deals with Rattus norvegicus. The experiment in a line: Albumin level in Sprague-Dawley rat serum at 25 mg/kg, po. Type of assay: functional, organism-based. Also on record: dose 25 mg/kg. In short, it runs like this:
as §1

Regarding `COc1cc(-c2cc(=O)c3c(O)cc(OC4O[C@H](CO)[C@@H](O)[C@@H]4OC4OC[C@@H](O)[C@H](O)[C@H]4O)cc3o2)ccc1O` (some centres not stated), the Activity worked out at 68.43 U/L with Rattus norvegicus [1]; 61.64 U/L in the assay on Rattus norvegicus [2]; 177.22 mg/dL with Rattus norvegicus [3]; 12.03 U/L in the assay on Rattus norvegicus [4]; 5.67 g/dL in the assay with Rattus norvegicus [5]; 88.34 mg/dL with Rattus norvegicus [6]. Further, the Activity in the assay on Rattus norvegicus [7] turned out to be 0.33 mg/dL; in the assay with Rattus norvegicus [8] it was 163.36 mg/dL; in the assay on Rattus norvegicus [9] it was 3.07 g/dL.

With `COc1cc(-c2cc(=O)c3c(O)cc(O)cc3o2)ccc1O` [CHRYSOERIOL], the Activity in the assay with Rattus norvegicus [1] was determined as 69.42 U/L; in the assay with Rattus norvegicus [2], 62.65 U/L; with Rattus norvegicus [3], 176.21 mg/dL; in the assay with Rattus norvegicus [4] it was 12.05 U/L; with Rattus norvegicus [5] it was 5.61 g/dL; with Rattus norvegicus [6], 88.37 mg/dL. The Activity in the assay on Rattus norvegicus [7] came out at 0.33 mg/dL; with Rattus norvegicus [8], 165.36 mg/dL; in the assay on Rattus norvegicus [9], 3.05 g/dL.

For the compound SILYMARIN, the Activity with Rattus norvegicus [10] was 171 mg/dL; in the assay with Rattus norvegicus [11], 56.6 U/L; in the assay with Rattus norvegicus [12], 0.38 mg/dL; with Rattus norvegicus [13], 10.5 U/L; in the assay on Rattus norvegicus [14] it was 80.9 mg/dL; in the assay on Rattus norvegicus [15], 65.2 U/L. Besides, the Activity was 6.1 g/dL with Rattus norvegicus [16], 141 mg/dL in the assay with Rattus norvegicus [17] and 3.1 g/dL in the assay with Rattus norvegicus [18].
